Test [1] can be described thus: OD615 S. cerevisiae growth inhibition, permissive medium, pilot counter-assay, permissive growth control for S. cerevisiae lifespan shortening project (AID 705;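 active = growth inhibition above 25% in both replicates, a cutoff set 3 SD above the mean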). The note with it: OD615, 24 h, at 10 µM, active compounds read high. An outline of the steps:
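assay system = Saccharomyces cerevisiae strain carrying genetically modified DeaD replicative-lifespan system | technique = absorbance (optical density) at 615 nm | buffer or medium = permissive raffinose/galactose medium | timing = cells pre-grown 4 h, then 24 h compound exposure, 30 °C humidified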

A short description of test [2]: Restrictive medium S. cerevisiae growth inhibition, OD615, pilot screen of yeast lifespan reduction project, restrictive growth control (AID 706;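 active = growth inhibition above a set limit, 3 SD over mean compound inhibition, in both replicates, cut at about 43% in these data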;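 also: modified DeaD lifespan yeast strain shifted to restrictive glucose medium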). The settings on record: OD615, 48 h, at 10 µM, active compounds read high. The essentials: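 System: modified S. cerevisiae. Buffer or medium: CSMM-D glucose medium. Incubation: 4 h pre-growth plus 48 h compound exposure, 30 °C. Detection: absorbance (optical density) measured at 615 nm.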

Test [3] can be described thus: viability gain of MRP-1-high H69AR cells under doxorubicin, pilot screen, MRP-1 activator project, CellTiter-Glo, duplicate (AID 807;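 active = viability increase at or above a cutoff of the median across tested compounds plus 3 SD, cut at about 8.5% in these data, passing the limit was not always enough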;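 also: compound pretreatment 18-22 h then 72 h combined with doxorubicin; 0% = doxorubicin alone and 100% = vehicle without doxorubicin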). The settings on record: H69AR viability with doxorubicin, CellTiter-Glo luminescence; at 10 µM; active compounds read high. On the technique in general: Cellular ATP, detected with luciferase, serves as a proxy for viable cell number.
The nature of test [4]: growth suppression of beta-catenin knockout HCT116, pilot screen, human colon tumor cells (AID 823).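 Also: 0% = wells killed by 20 µM Hyamine and 100% = untreated DMSO cell wells.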 The settings on record: CellTiter-Glo, 60 h, at 10 µM, active compounds read low.
Test [5] is described as follows: growth suppression of PTEN-deleted HCT116, pilot screen, cell-based, HCT116 clonal line, CellTiter-Glo (AID 824;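 active = viability at or below 27.92% in each of two runs, the all-compound median minus 4 SD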;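 also: 0% = 20 µM Hyamine control and 100% = vehicle cell control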). The note with it: 60 h, at 10 µM, active compounds read low.
Test [6] is described as follows: inhibitors of the yeast RAM network, pilot screen, dse1pr::URA3 reporter, 5-FOA selection (AID 869;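 active = inhibition over a set limit, the all-compound mean plus 3 SD, in both replicate runs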;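 also: 0% = DMSO wells with no growth and 100% = 10 µM 1-NA-PP1 with full growth; RAM network block rescues cells from 5-FOA so hits raise OD615 growth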). The settings on record: S. cerevisiae dse1pr::URA3 5-FOA growth, OD615, 2 d; at 10 µM; active compounds read high; strain carries analog-sensitive mutant Cbk1 kinase.
Test [7] is described as follows: RAM signaling pathway blockade in yeast – S. cerevisiae, Pdr1DBD-CYC8 efflux-inhibited sensitized strain, primary screen (AID 1298;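 active = RAM network inhibition above 8.4% in each of two replicates, 3 SD over the compound average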;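 also: 0% = DMSO untreated cells without growth and 100% = 10 µM 1-NA-PP1 full growth; higher means more yeast growth rescued from 5-FOA killing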). The note with it: S. cerevisiae cbk1-as DSE1-URA3 strain, 5-FOA growth OD615, 2 d; at 50 µM; active compounds read high.

The values below come from PubChem BioAssay.

Unmarked numbers belong to inactive results. Records with an inconclusive call do not appear. Calls of active or inactive are those of the source.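 The calls were made as follows, unless noted: active = cell viability at or below a set limit in both duplicate runs, the limit being the all-compound median minus 4 SD (cut at about 23% in these data, passing the limit was not always enough); inconclusive = no clear call, values can overlap the other calls; inactive = the rest.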

In the case of `CC(C)CCNC(=O)c1ccc2c(c1)N(Cc1ccccc1)C(=O)CS2=O` (configuration not stated), the growth inhibition is -0.755% in test [1] and 4.24% in test [2]. The viability increase in test [3] is 1.95%. In addition, the results for the viability in test [4] and in test [5] were 104% and 94%, respectively. For the same compound, the inhibition – broadly, the change of the read-out against control, counted positive when it falls – in test [6] is 0.275%. In test [7], the RAM network inhibition was 1.41%.
For the compound `Cc1cccc(CSc2nnc(-c3ccccn3)n2N)c1`, the growth inhibition was -6.39% in test [1] and 14.2% in test [2]. For the same compound, in test [3], the viability increase is -2.01%. The viability (as a rule, a read-out of living cells in per cent, often relative to untreated cells) in test [4] was 103%; in test [5], 94.4%. Moreover, the inhibition in test [6] is 0.655%. For the same compound, in test [7], the RAM network inhibition is 0.89%.
Consider `COc1ccccc1S(=O)Cc1ccc(C(=O)NCc2ccccc2Cl)o1` (configuration not stated), for which the growth inhibition in test [1] was -7.49%; in test [2], -16.8%. Also, in test [3], the viability increase was -1.27%. The viability in test [4] is 100%; in test [5], 89.7%. In addition, the inhibition in test [6] was 2.41%. Besides, in test [7], the RAM network inhibition was 4.64%.
Take `Cc1cccc(NC(=O)Nc2ccc(C#N)cc2)n1`: the growth inhibition in test [1] was -15.2%; in test [2] it was -6.73%. Moreover, the viability increase in test [3] is -5.92%. The viability is 18.1% (active) in test [4] and 17.4% (active) in test [5]. The inhibition in test [6] is -0.505%. Also, the RAM network inhibition in test [7] is 3.51%.
Consider `CCCN1CCN(C(=O)CCCn2c(C)c3cnn(-c4ccccc4)c(=O)c3c2C)CC1`, for which the growth inhibition was -10.1% in test [1] and -6.09% in test [2]. In addition, the viability increase in test [3] was -2.94%. Besides, the viability in test [4] was 102%; in test [5], 105%. In test [6], the inhibition is -0.215%. Further, the RAM network inhibition in test [7] was 3.77%.
For the compound `O=C(c1cc(-c2ccccc2)nc2ccccc12)N1CCOCC1`, the growth inhibition in test [1] is -4.54%; in test [2], -9.07%. Also, the viability increase in test [3] is -3.82%. For the same compound, the viability in test [4] is 102%; in test [5], 90.8%. For the same compound, in test [6], the inhibition was -0.135%. Also, in test [7], the RAM network inhibition is 1.87%.
In the case of `Cc1cc2cc(CNC(=O)c3ccc(S(=O)(=O)N4CCCCC4)cc3)ccc2n1C`, the growth inhibition is 14.5% in test [1] and 11.4% in test [2]. The viability increase in test [3] is -0.91%. In addition, the viability in test [4] is 97.4%; in test [5], 94.2%. The inhibition in test [6] is 1.04%. Further, in test [7], the RAM network inhibition is 3.71%.
As for `CCN1CCN(CC(=O)NC2CCCC2)C(=O)C1=O`, the growth inhibition was 5.56% in test [1] and -5% in test [2]. The viability increase in test [3] is 0.46%. For the same compound, the viability in test [4] was 114%; in test [5], 94.9%. Besides, in test [6], the inhibition was 1.52%. For the same compound, the RAM network inhibition in test [7] was 1.79%.
In the case of `Cc1ccccc1Cn1c(=O)[nH]c2ccccc21`, the growth inhibition in test [1] was -1.87%; in test [2] it was 4.58%. Moreover, the viability increase in test [3] is 0.06%. Further, the viability is 96.5% in test [4] and 88.5% in test [5]. For the same compound, the inhibition in test [6] was 1.9%. For the same compound, in test [7], the RAM network inhibition was 4.55%.
As for `Cc1cccc(OCCn2c(=O)n(C)c3ccccc32)c1`, the growth inhibition is -9.27% in test [1] and -5.27% in test [2]. Further, in test [3], the viability increase was -2.39%. Moreover, the viability is 85.3% in test [4] and 83% in test [5]. In test [6], the inhibition is 0.755%. Also, the RAM network inhibition in test [7] is 0.1%.
On to `Cn1cc(SCC(=O)NCc2ccc3c(c2)OCO3)c2ccccc21`, for which the growth inhibition is 4.09% in test [1] and -1.53% in test [2]. In addition, the viability increase in test [3] was -4.24%. For the same compound, the viability in test [4] was 98.3%; in test [5] it was 95.1%. In addition, the inhibition in test [6] was 1.17%. The RAM network inhibition in test [7] was 4.4%.
Turning to `Cc1cc(NC(=O)CSc2nc3c([nH]c4ccccc43)c(=O)n2-c2cccc(C(F)(F)F)c2)no1`, the growth inhibition in test [1] is -8.72%; in test [2], -3.21%. Moreover, in test [3], the viability increase is -4.01%. Besides, the values for the viability in test [4] and in test [5] were 75.1% and 66.7%, respectively. For the same compound, the inhibition in test [6] is 2.41%. Also, the RAM network inhibition in test [7] was 1.08%.
As to `COC(=O)C1=C(C)N(C)C(C)=C(C(=O)OC)C1c1ccccc1C`, the growth inhibition in test [1] is -18.8%; in test [2] it was -21.1%. Moreover, the viability increase in test [3] was -0.42%. Also, the figures for the viability in test [4] and in test [5] were 94.6% and 87.7%, respectively. In addition, in test [6], the inhibition was 0.365%. In test [7], the RAM network inhibition was 3.87%.
For `COc1ccc(C(=O)NCCn2ccc3ccccc32)cc1OC`, the growth inhibition in test [1] is -9.53%; in test [2] it was -16.1%. The viability increase in test [3] is -3.48%. Besides, the results for the viability in test [4] and in test [5] were 99.7% and 81.9%, respectively. Besides, in test [6], the inhibition was 1.91%. Besides, the RAM network inhibition in test [7] was 2.68%.
On to `O=C(CSc1nc(-c2ccco2)cc(C(F)(F)F)n1)N1CCN(Cc2ccccc2)CC1`, for which the growth inhibition in test [1] was -6.8%; in test [2] it was -13.4%. For the same compound, the viability increase in test [3] is -4.54%. The values for the viability in test [4] and in test [5] were 86.8% and 82.8%, respectively. Further, the inhibition in test [6] was -0.555%. Further, the RAM network inhibition in test [7] was 6.26%.
With `Cc1ccccc1-c1nc(CN2CCC(C(=O)O)CC2)c(C)o1`, the growth inhibition is 1.1% in test [1] and -0.365% in test [2]. Besides, in test [3], the viability increase is -0.95%. Moreover, the viability in test [4] is 103%; in test [5], 93.9%. Moreover, the inhibition in test [6] is 0%. Moreover, the RAM network inhibition in test [7] was 0.11%.
